According to ChEMBL document CHEMBL4196235, “SAR of 4-Alkoxybenzoic Acid Inhibitors of the Trypanosome Alternative Oxidase” (ACS Med Chem Lett, 2018):
In brackets after ≈: the same amount, converted by molar mass. Activity calls are given as the source filed them. The calls are words filed in the database; no cut-off is given here.

How the values were obtained:
[1] = tested on: Trypanosoma brucei brucei; assay: Resistance factor, ratio of EC50 for diminazene, pentamidine and melaminophenyl arsenical-resistant bloodstream trypomastigote stage of Trypanosoma brucei brucei B48 harboring TbAT1 deletions to EC50 for bloodstream trypomastigote stage of wild-type Trypanosoma brucei brucei Lister 427; format: functional
[2] = Cytotoxicity against HEK293T cells after 30 hrs by resazurin dye based fluorescence assay; format: cell-based, HEK-293T; details: human
How it was run: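 Cytotoxicity was measured on human embryonic kidney (HEK) cells and reported as CC50. Values are the mean of 3 experiments ± SEM.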

[3] = Selectivity index, ratio of CC50 for HEK293T cells to EC50 for bloodstream trypomastigote stage of wild type Trypanosoma brucei brucei Lister 427; format: toxicity; details: human; read-out: Ratio CC50/EC50
How it was run: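 The selectivity index was calculated as CC50 in HEK cells divided by EC50 against wild-type T. b. brucei s427 bloodstream trypomastigotes.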

[4] = tested on: Trypanosoma brucei brucei; assay: Antiparasitic activity against bloodstream trypomastigote stage of wild type Trypanosoma brucei brucei Lister 427 after 48 hrs by resazurin dye based fluorescence assay; format: functional, organism-based
How it was run: (§1)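 Bloodstream trypomastigotes of T. b. brucei s427 (wild type) were tested, both with and without glycerol. EC50 values are the mean of 3 experiments ± SEM.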

[5] = molecular target: T1, Alternative oxidase, mitochondrial (Trypanosoma brucei brucei, UniProt Q26710); assay: Inhibition of recombinant Trypanosoma brucei brucei alternative oxidase using ubiquinol-1 as substrate incubated for 2 mins followed by substrate addition by spectrophotometric method
T1 sequence (Q26710 whole entry): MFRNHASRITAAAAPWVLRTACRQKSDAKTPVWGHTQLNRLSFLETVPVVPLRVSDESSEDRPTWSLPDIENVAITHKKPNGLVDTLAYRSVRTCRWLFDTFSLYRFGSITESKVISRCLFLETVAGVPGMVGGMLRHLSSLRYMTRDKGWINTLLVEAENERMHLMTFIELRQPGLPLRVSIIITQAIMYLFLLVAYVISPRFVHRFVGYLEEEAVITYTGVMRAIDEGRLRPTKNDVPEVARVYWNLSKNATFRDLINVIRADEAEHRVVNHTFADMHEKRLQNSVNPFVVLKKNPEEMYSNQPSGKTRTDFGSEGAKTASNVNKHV
How it was run: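 The assay measured inhibition of the ubiquinol oxidase activity of purified recombinant ∆MTS-TAO from T. b. brucei.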

[6] = tested on: Trypanosoma brucei brucei; assay: Resistant factor, ratio of EC50 for bloodstream trypomastigote stage of wild-type Trypanosoma brucei brucei Lister 427 assessed as inhibition of respiration in presence of glycerol to EC50 for bloodstream trypomastigote stage of wild-type Trypanosoma brucei brucei Lister 427 assessed as inhibition of respiration in absence of glycerol; format: functional
[7] = tested on: Trypanosoma brucei brucei; assay: Resistant factor, ratio of EC50 for pentamidine-resistant bloodstream trypomastigote stage of Trypanosoma brucei brucei harboring AQP1 to 3 deletions to EC50 for bloodstream trypomastigote stage of wild-type Trypanosoma brucei brucei Lister 427 in presence of glycerol; format: functional
[8] = tested on: Trypanosoma brucei brucei; assay: Antiparasitic activity against bloodstream trypomastigote stage of wild type Trypanosoma brucei brucei Lister 427 at 100 uM after 48 hrs by resazurin dye based fluorescence assay; format: functional, organism-based
[9] = tested on: Trypanosoma brucei brucei; assay: Antiparasitic activity against bloodstream trypomastigote stage of wild type Trypanosoma brucei brucei Lister 427 after 48 hrs in presence of glycerol by resazurin dye based fluorescence assay; format: functional; details: Lister 427, 48 h; how it was run: as §1
[10] = Dissociation constant, pKa of the compound; format: physicochemical
[11] = Selectivity index, ratio of CC50 for HEK293T cells to EC50 for pentamidine-resistant bloodstream trypomastigote stage of Trypanosoma brucei brucei harboring AQP1 to 3 deletions; format: toxicity; details: human; read-out: Ratio CC50/EC50
[12] = molecular target: T1, Alternative oxidase, mitochondrial; assay: Binding affinity to recombinant Trypanosoma brucei brucei 427 alternative oxidase expressed in Escherichia coli BL21 cells using ubiquinol-1 as substrate by spectrophotometric method

Structure (SMILES)	Ratio EC50 [1]	CC50 at 30 h [2] [µM]	selectivity ratio [3]	EC50 ([4]; Lister 427, 48 h) [µM]	IC50 [5] [µM]	also measured
COC(=O)c1ccc(OC/C(C)=C/CC/C(C)=C/COC(C)=O)cc1F	<1	–	–	–	–	–
COC(=O)c1ccc(OCCCCCCCCCCCCCBr)cc1O	<1	28.6	3.5	8.1	> 5	Ratio EC50 [6]: <1
CC(=O)OC/C=C(\C)CC/C=C(\C)COC(=O)c1ccc(O)cc1O	<1	> 20	–	–	0.0091	Ratio EC50 [6]: <1
O=Cc1ccc(OCCCCCCCCCCCCC[n+]2cccc3ccccc32)cc1O	–	> 200	> 114	1.75	1.23	–
O=C(NO)c1ccccc1O [SALICYLHYDROXAMIC ACID]	–	–	–	62.9	–	–
COC(=O)c1ccc(OCCCCCCCCCCCCC[P+](c2ccccc2)(c2ccccc2)c2ccccc2)cc1F.[Br-]	<1	0.22	4.5	0.05	0.74	Ratio EC50 [7]: >2
COC(=O)c1ccc(OC/C(C)=C/CC/C(C)=C/CO)cc1C	<1	> 100	–	–	1.69	Activity [8]: inactive
COC(=O)c1ccc(OCCCCCCCCCC[P+](c2ccccc2)(c2ccccc2)c2ccccc2)cc1O.[Br-]	<1	0.44	184	0.002	> 5	–
CCOC(=O)c1c(C)cc(OCCCCCCCCCCCCC[n+]2cccc3ccccc32)cc1O.[Br-]	<1	0.61	2.1	0.29	> 5	–
Cc1cc(OCCCCCCCCCCCCC[n+]2cccc3ccccc32)ccc1C(=O)O.[Br-]	<1	24.4	2.3	10.6	> 5	–
COC(=O)c1ccc(OCCCCCCCCCCCCC[P+](c2ccccc2)(c2ccccc2)c2ccccc2)cc1C.[Br-]	<1	0.35	19	0.018	> 5	Ratio EC50 [7]: >2
COC(=O)c1ccc(OCCCCCCCCCCCCCBr)cc1C	<1	–	–	–	–	Activity [4]: inactive
COC(=O)c1ccc(OC/C(C)=C/CC/C(C)=C/CO)cc1F	<1	> 100	–	–	> 5	Activity [8]: inactive
N=C(N)c1ccc(OCCCCCOc2ccc(C(=N)N)cc2)cc1 [PENTAMIDINE]	–	–	–	0.0042	–	–
CCOC(=O)c1c(C)cc(OC/C(C)=C/CC/C(C)=C/CC/C(C)=C/COC(C)=O)cc1O	<1	20.8	3.1	6.6	> 5	–
O=C(O)c1ccc(OCCCCCCCCCC[P+](c2ccccc2)(c2ccccc2)c2ccccc2)cc1O.[Br-]	<1	8.2	11	0.73	> 5	Ratio EC50 [6]: <1
C/C(=C\Cc1c(O)c(Cl)c(C)c(C=O)c1O)CC/C=C(\C)[C@@H]1CC(=O)C(C)(C)O1 [ASCOFURANONE]	–	–	–	–	–	MIC ([4]; Lister 427, 48 h): 250 µM (≈ 105 µg/mL); MIC [9]: 0.03 µM
C/C(=C\CO)CC/C=C(\C)COc1ccc(C(=O)O)c(C)c1	<1	–	–	–	0.92	pKa [10]: < 5; Activity [8]: inactive
COC(=O)c1c(C)cc(OCCCCCCCCCCCCC[P+](c2ccccc2)(c2ccccc2)c2ccccc2)cc1O.[Br-]	<1	–	–	–	–	Ratio EC50 [7]: >2
CCOC(=O)c1ccc(OC/C(C)=C/CC/C(C)=C/CO)cc1O	<1	–	–	–	> 5	–
COC(=O)c1ccc(OCCCCCCCCCCCCCBr)cc1F	<1	–	–	–	–	Activity [4]: inactive

Structure (SMILES)	Ratio EC50 [1]	CC50 at 30 h [2] [µM]	selectivity ratio [3]	EC50 ([4]; Lister 427, 48 h) [µM]	IC50 [5] [µM]	also measured
C/C(=C\CO)CC/C=C(\C)COc1ccc(C(=O)O)cc1	<1	–	–	–	2.4	pKa [10]: < 5; Activity [8]: inactive
O=Cc1ccc(OCCCCCCCCCCCCCBr)cc1O	–	–	–	17.6	0.073	–
COC(=O)c1ccc(OC/C(C)=C/CC/C(C)=C/COC(C)=O)cc1C	<1	45.1	2.7	17	> 5	–
COC(=O)c1ccc(OC/C(C)=C/CC/C(C)=C/COC(C)=O)cc1O	<1	31.8	1.7	19.3	> 5	–
O=C(O)c1ccc(OCCCCCCCCCCCCC[P+](c2ccccc2)(c2ccccc2)c2ccccc2)cc1O.[Br-]	<1	19.6	227	0.086	> 5	Ratio EC50 [7]: >2
Cc1cc(OCCCCCCCCCCCCC[P+](c2ccccc2)(c2ccccc2)c2ccccc2)ccc1C(=O)O.[Br-]	<1	4.24	22	0.19	> 5	Ratio EC50 [6]: <1
COC(=O)c1ccc(OCCCCCCCCCCCCC[n+]2cccc3ccccc32)cc1F.[Br-]	<1	3.36	1.4	2.4	> 5	Ratio EC50 [6]: <1
Cc1cc(OCCCCCCCCCCCCC[P+](c2ccccc2)(c2ccccc2)c2ccccc2)cc(O)c1C(=O)O.[Br-]	<1	0.83	64	0.013	0.0042	selectivity ratio [11]: 230; Ratio EC50 [6]: <1
C/C(=C\CO)CC/C=C(\C)COc1ccc(C(=O)O)c(F)c1	<1	–	–	–	1.1	pKa [10]: < 5; Activity [8]: inactive
COC(=O)c1ccc(OC/C(C)=C/CC/C(C)=C/CO)cc1O	<1	–	–	–	–	–
C/C(=C\CO)CC/C=C(\C)CC/C=C(\C)COc1cc(C)c(C(=O)O)c(O)c1	<1	–	–	–	0.0031	pKa [10]: < 5; Activity [8]: inactive
CC(C)=CCOc1ccc(C(=O)O)c(O)c1	–	–	–	–	–	Ki [12]: 5 µM
COC(=O)c1ccc(OCCCCCCCCCCCCC[P+](c2ccccc2)(c2ccccc2)c2ccccc2)cc1O.[Br-]	<1	–	–	0.018	0.015	–
CC(=O)OC/C=C(\C)CC/C=C(\C)COC(=O)c1ccc(OC/C(C)=C/CC/C(C)=C/COC(C)=O)cc1O	<1	–	–	–	> 5	–
C/C(=C\CO)CC/C=C(\C)COc1ccc(C(=O)O)c(O)c1	<1	–	–	–	2.1	pKa [10]: < 5; Activity [8]: inactive
COC(=O)c1cc(OCCCCCCCCCCCCC[P+](c2ccccc2)(c2ccccc2)c2ccccc2)ccc1O.[Br-]	<1	0.64	–	0.028	0.012	–
COc1cc(OCCCCCCCCCCCCCBr)cc(O)c1C=O	<1	–	–	–	2.3	Activity [8]: inactive
O=C(O)c1ccc(OCCCCCCCCCCCCC[P+](c2ccccc2)(c2ccccc2)c2ccccc2)cc1F.[Br-]	<1	8.35	225	0.037	> 5	Ratio EC50 [7]: >2
CCOC(=O)c1c(C)cc(OCCCCCCCCCCCCCBr)cc1O	<1	29.6	3.3	8.9	> 5	Ratio EC50 [6]: <1
COC(=O)c1ccc(OCCCCCCCCCCCCC[n+]2cccc3ccccc32)cc1C.[Br-]	<1	0.3	1.9	0.16	> 5	–
